bIAP inhibitor – bovine intestinal alkaline phosphatase inhibitors, primary screen, selectivity assay for TNAP inhibitor project, biochemical, bovine IAP, CDP-star luminescence; purified bovine IAP, 30 min; inhibition, % at 20 µM; 190,000 tested, under 10 active; AID 1019, 2008;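 active = over 50% inhibition of intestinal alkaline phosphatase at 20 µM in the single-dose screen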
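Assay system: bovine IAP enzyme; medium: DEA buffer 100 mM, pH 9.8, with MgCl2 1.0 mM, ZnCl2 0.02 mM; doses: 20 µM single dose; incubation: enzyme reaction for 30 min at room temperature; detection: CDP-star luminescence signal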
bIAP activator – bovine intestinal alkaline phosphatase activators, primary screen, biochemical, bovine IAP, CDP-star luminescence; alkaline phosphatase, intestinal [Bos taurus]; purified bovine IAP, 30 min; hits give high values; fold of DMSO-control signal, blank-subtracted; activation factor at 20 µM; 200,000 tested, 0.17% active; AID 1016, 2008;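 active = activation factor of 2 or more at 20 µM, a signal rise over negative controls twice the positive control's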
hIAP block – human IAP inhibitors, primary screen, biochemical, luminescence, uHTS | purified IAP, CDP-Star luminescence, 30 min | inhibition, % at 10 µM | 330,000 tested, 0.12% active | Intestinal-type alkaline phosphatase (Homo sapiens), P09923 | AID 2544, 2010;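 active = inhibition reaching a set limit with compound at 10 µM in the primary screen, cut at about 35% in these data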;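 note: plate controls were DMSO wells with enzyme for no effect and no-enzyme buffer wells for full effect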
Target sequence (P09923 whole entry, looked up): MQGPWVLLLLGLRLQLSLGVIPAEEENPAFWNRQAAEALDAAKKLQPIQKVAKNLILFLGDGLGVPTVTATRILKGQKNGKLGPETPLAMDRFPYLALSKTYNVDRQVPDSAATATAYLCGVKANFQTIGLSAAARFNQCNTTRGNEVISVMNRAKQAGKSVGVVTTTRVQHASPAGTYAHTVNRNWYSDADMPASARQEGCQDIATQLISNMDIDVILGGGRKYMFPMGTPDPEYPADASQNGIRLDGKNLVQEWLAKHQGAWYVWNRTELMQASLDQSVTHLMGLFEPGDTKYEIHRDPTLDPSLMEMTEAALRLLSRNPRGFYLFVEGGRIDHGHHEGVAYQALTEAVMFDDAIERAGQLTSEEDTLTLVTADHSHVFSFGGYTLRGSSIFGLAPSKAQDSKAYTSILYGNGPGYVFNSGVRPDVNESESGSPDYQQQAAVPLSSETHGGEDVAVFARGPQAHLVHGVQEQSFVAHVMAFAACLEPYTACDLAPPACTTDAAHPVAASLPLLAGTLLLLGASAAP
hIAP act – human IAP activators, primary screen, biochemical, luminescence, uHTS | 330,000 tested, 0.16% active | activation factor at 10 µM | purified human IAP, CDP-Star luminescence, 30 min; hits give high values; 1 = vehicle-only enzyme, 0 = enzyme-free background | Intestinal-type alkaline phosphatase (Homo sapiens), P09923;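 active = activation factor of the enzyme at least 2-fold when tested at 20 µM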
mIAP inh – inhibitors of mouse IAP, primary screen, biochemical, luminescence, uHTS; intestinal alkaline phosphatase [Mus musculus]; AID 2806, 2010; 330,000 tested, 0.2% active; inhibition, % at 10 µM; purified mouse IAP, CDP-Star luminescence, 30 min;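 active = inhibition of at least 40% at 10 µM in the primary screen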;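 note: plate controls were DMSO with enzyme for no effect and no enzyme wells for full effect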
mIAP act – activators of mouse IAP, primary screen, biochemical, luminescence, uHTS; muIAP, CDP-Star luminescence, 30 min; hits give high values; 1 = vehicle-only enzyme signal, 0 = enzyme-free wells; activation factor at 10 µM; 330,000 tested, 0.24% active; AID 2805, 2010;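 active = activation factor of at least 2 at 20 µM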
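Assay system: mouse IAP enzyme; Reagent: CDP-Star chemiluminescent phosphatase substrate; Compound: DMSO-dissolved test compounds; Incubation: 30 min, room temperature; Technique: luminescence from enzymatic CDP-Star hydrolysis; Controls: DMSO-only wells and no-enzyme negative control.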
hIAP act confirm – human IAP activators, confirmation, biochemical, luminescence, single concentration, uHTS hits. shares compounds with hIAP act. purified IAP, CDP-Star luminescence, 30 min; hits give low values. activation (%Activity, negative = activation), % at 8.3 µM. 880 tested, 10% active. AID 434926, 2010;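 active = at least twofold enzyme activation in any of six single-dose repeats, which the averaged readout prints as negative percent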
Numbers without * were called inactive. An excerpt weighted towards active compounds, which were near 0.72% of everything screened.

`Cc1ccc(-n2c(C)cc(/C=N/NC(N)=S)c2C)cc1` gave bIAP inhibitor 1.2, bIAP activator 1, hIAP block -7.0, hIAP act 1.07, mIAP inh 2.0 and mIAP act 0.98.
`C[C@H](NC(=O)c1nc[nH]c1C(=O)N1CCc2ccccc2C1)C(=O)OC(C)(C)C` gave hIAP block -170.5, hIAP act 2.71*, mIAP inh -14.5, mIAP act 1.15 and hIAP act confirm -56.9.
Cc1nc(S/C(=C\c2ccc(OCc3ccccc3Cl)cc2)C(=O)O)n[nH]1 was read as bIAP inhibitor -10.4, bIAP activator 1.1, hIAP block -112.6, hIAP act 2.13*, mIAP inh 11.3, mIAP act 0.887 and hIAP act confirm -48.0.
Screening C=CCN1C(=O)/C(=C\C=C2\N(C)c3ccccc3C2(C)C)SC1=S returned bIAP inhibitor 14.0, bIAP activator 0.9, hIAP block 45.6*, hIAP act 0.544, mIAP inh 38.5, mIAP act 0.615 and hIAP act confirm -267.3*.
Screening CN(CC(=O)Nc1ccccc1Br)C(=O)CNC(=O)c1ccc(Oc2ccccc2)cc1 returned hIAP block 35.1*, hIAP act 0.649, mIAP inh 5.1, mIAP act 0.949 and hIAP act confirm -1.9.
For O=C(NNC(=O)c1nn(-c2ccc(F)cc2)ccc1=O)Nc1cccc(Cl)c1 the results were hIAP block 39.9*, hIAP act 0.601, mIAP inh 16.3, mIAP act 0.837 and hIAP act confirm -28.0.
For O=c1c(O[C@@H]2O[C@H](CO)[C@H](O)[C@H](O)[C@H]2O)c(-c2ccc(O)c(O)c2)oc2cc(O)cc(O)c12 the results were bIAP inhibitor -6.7 and bIAP activator 1.1.
Screening Cc1ccccc1CN1CCC(n2nccc2NC(=O)CCCc2ccccc2)CC1 returned hIAP block -189.6, hIAP act 2.9*, mIAP inh -88.9, mIAP act 1.89 and hIAP act confirm 26.0.
Screening CN(CCCC1CCCC1)C(=O)CC1C(=O)NCCN1Cc1ccc(F)cc1 (stereo unspecified) returned hIAP block 12.1, hIAP act 0.879, mIAP inh 3.1 and mIAP act 0.969.
`N#Cc1cc(Oc2ccccc2)c(-n2nnc3ccccc32)cc1C#N` gave bIAP inhibitor 12.7, bIAP activator 0.9, hIAP block 35.2*, hIAP act 0.648, mIAP inh 7.6, mIAP act 0.924 and hIAP act confirm 40.7.
`COc1ccc(S(=O)(=O)Nc2cc(Sc3ncn[nH]3)c(O)cc2C)cc1` gave hIAP block -3.6, hIAP act 1.04, mIAP inh 36.4 and mIAP act 0.636.
Screening COc1ccc(CNC(=O)c2cc(-c3cc(C)ccc3O)n[nH]2)cc1 returned hIAP block -138.3, hIAP act 2.38*, mIAP inh -69.7, mIAP act 1.7 and hIAP act confirm -33.6.
Screening O=C(/C=C/c1ccccc1Cl)Nn1cnc2ccccc2c1=O returned bIAP inhibitor -5.7, bIAP activator 1.1, hIAP block -3.6, hIAP act 1.04, mIAP inh -2.8 and mIAP act 1.03.
`CCc1c(C)nc(N2CCN(c3ccc(OC)cc3)CC2)[nH]c1=O` gave hIAP block 1.6, hIAP act 0.984, mIAP inh 2.2 and mIAP act 0.978.
`CCOc1c(Br)cc(/C=C(\C#N)C(=O)NC2CC2)cc1OC` gave hIAP block 40.6*, hIAP act 0.594, mIAP inh 1.2, mIAP act 0.988 and hIAP act confirm 5.1.
COc1ccc(C2c3ccc(O)cc3Oc3ncn4nc(-c5ccncc5)nc4c32)cc1OC (stereo unspecified) was read as hIAP block 40.9*, hIAP act 0.591, mIAP inh 14.4, mIAP act 0.856 and hIAP act confirm 3.7.
`O=C(NCCCN1CCOCC1)C(C(=O)NCCCN1CCOCC1)c1ncc(C(F)(F)F)cc1Cl` gave bIAP inhibitor -0.3, bIAP activator 1, hIAP block -5.3, hIAP act 1.05, mIAP inh -1.1 and mIAP act 1.01.
For CN(CC(=O)Nc1ccccc1F)CC(=O)Nc1ccc(F)c(F)c1F the results were bIAP inhibitor -45.1, bIAP activator 1.5, hIAP block -111.0, hIAP act 2.11*, mIAP inh -2.6, mIAP act 1.03 and hIAP act confirm 51.6.
CN(CC(=O)Nc1ccccc1Sc1ccccc1)Cc1nc2ccccc2c(=O)[nH]1 was read as bIAP inhibitor -57.8, bIAP activator 1.6, hIAP block -74.2, hIAP act 1.74, mIAP inh -7.1 and mIAP act 1.07.
Screening COc1cccc2c1cc1c(=O)n(CC(=O)NCCCN3CCN(C)CC3)nc(C)n12 returned hIAP block 43.2*, hIAP act 0.568, mIAP inh 3.0, mIAP act 0.97 and hIAP act confirm 0.3.
For O=c1cc(-c2ccc(O)c(O)c2)oc2cc(O)cc(O)c12 the results were hIAP block 57.5*, hIAP act 0.425, mIAP inh 34.1, mIAP act 0.659 and hIAP act confirm -2.3.
For CCn1c(=O)c(C(=O)NNC(=O)c2ccc(Cl)cc2Cl)c(O)c2ccccc21 the results were hIAP block -48.9, hIAP act 1.49, mIAP inh 16.1 and mIAP act 0.839.
`COc1ccccc1/C=C1\S/C(=N/NC(=O)c2cccc(Br)c2)NC1=O` gave bIAP inhibitor -5.2, bIAP activator 1.1, hIAP block -145.1, hIAP act 2.45*, mIAP inh -0.7, mIAP act 1.01 and hIAP act confirm 1.5.
For CCCCCCCn1c(=N)n(CC(=O)c2ccco2)c2ccccc21 the results were bIAP inhibitor 1.4, bIAP activator 1, hIAP block 37.0*, hIAP act 0.63, mIAP inh 5.7, mIAP act 0.943 and hIAP act confirm -49.6*.
For CCC(=O)Nc1sc2c(c1C#N)CCC2 the results were bIAP inhibitor 6.8, bIAP activator 0.9, hIAP block -3.1, hIAP act 1.03, mIAP inh -0.9 and mIAP act 1.01.
CC(C)n1cc(CN2CCC(n3nccc3NC(=O)C3CCCC3)CC2)cn1 was read as hIAP block 6.2, hIAP act 0.938, mIAP inh -1.7 and mIAP act 1.02.

Source: PubChem (Sanford-Burnham Center for Chemical Genomics)
